NF-kB expr up: activators of NF-kB expression in neurons, primary screen, cell-based, HTS; human neuronal cells, NF-kB reporter expression; active compounds read high; fold change at 12.5 µM; 190,000 compounds, 1.6% hits; AID 1239, 2008; in the data active = fold change above about 3.3
FLuc act counter: FLuc activators, initial screening, artefact control for FLuc-dependent activation tests, biochemical, ATPlite luminescence. 200,000 tested, under 10 active. Luciferin 4-monooxygenase (Photinus pyralis), P08659. ATPlite luciferase biochemical, 10 min; 0 = ATP-free wells, 1 = DMSO control. activation factor at 10 µM;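 active = luciferase activation factor, scaled between plate controls, of at least 2 with compound at 10 µM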
Target sequence (P08659 whole entry, looked up): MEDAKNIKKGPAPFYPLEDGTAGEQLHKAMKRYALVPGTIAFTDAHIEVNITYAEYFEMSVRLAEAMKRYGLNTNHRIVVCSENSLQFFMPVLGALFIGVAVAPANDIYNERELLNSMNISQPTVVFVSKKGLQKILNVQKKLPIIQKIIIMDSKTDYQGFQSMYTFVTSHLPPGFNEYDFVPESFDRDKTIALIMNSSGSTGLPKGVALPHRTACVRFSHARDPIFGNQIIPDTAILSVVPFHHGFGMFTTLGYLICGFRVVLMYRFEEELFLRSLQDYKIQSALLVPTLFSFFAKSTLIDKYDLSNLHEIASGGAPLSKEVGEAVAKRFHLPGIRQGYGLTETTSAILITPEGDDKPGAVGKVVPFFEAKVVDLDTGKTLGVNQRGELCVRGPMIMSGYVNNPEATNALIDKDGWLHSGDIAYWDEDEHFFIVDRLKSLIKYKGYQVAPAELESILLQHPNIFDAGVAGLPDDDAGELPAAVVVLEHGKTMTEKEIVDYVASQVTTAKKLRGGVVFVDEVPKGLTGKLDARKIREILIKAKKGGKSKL
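Material: Luciferase/luciferin reagent mix; Doses: test compounds dosed from 2 mM stocks in 100% DMSO; Schedule: 10 min incubation after luciferase reagent addition, room temperature; Measured by: luminescence from luciferase reaction; Read-out: luminescence gain marking luciferase activators.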
FLuc inhib CS: firefly luciferase enzyme inhibitors, primary screen, artefact control for luciferase-based inhibitor screens, biochemical, luminescence, ATPLite. 10 min. inhibition, % at 10 µM. AID 1006, 2008. 200,000 compounds, 1.5% hits;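 active = inhibition above about 50% when tested at 10 µM, limit read from the data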
APP 5'UTR act: activators of APP 5'UTR luciferase reporter, primary screen, SH-SY5Y cells | SH-SY5Y APP 5'UTR luciferase reporter, luminescence; zero percent = DMSO vehicle wells | activation, % at 2 µM | 190,000 compounds, 1% hits;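 active = activation above a set limit, based on mean plus 3 SD of controls, cut at about 140% in these data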
Pf gamet viab: late stage P. falciparum gametocyte viability inhibitors, primary screen, ATP luminescence, HTS; AID 743093, 2013; P. falciparum stage V gametocytes, 24 h; 150,000 compounds, 0.065% hits; inhibition, % at 10.9 µM;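 active = inhibition above the mean plus 3 SD of compounds within the control limits, set per campaign, cut at about 38% in these data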
STAT1 act: STAT1 signaling activators, primary screen, cell-based, HTS, luciferase reporter. NIH 3T3 STAT1-luciferase reporter, IFN-gamma, luminescence; 100% = IFN-gamma alone, no compound. activation (% of control), % at 5.5 µM. 200,000 compounds, 2.6% hits. AID 932, 2007;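 active = activation above the screen-wide mean activation plus 3 SD, cut at about 130% in these data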
STAT1 activ conf: STAT1 signaling activators, confirmation, cell-based, HTS, luciferase reporter | AID 1262, 2008 | activation (% of control), % at 5.7 µM | NIH 3T3 STAT1-luciferase reporter, IFN-gamma potentiation, luminescence; 100% = IFN-gamma EC80 alone, no compound | shares compounds with STAT1 act | 1,200 compounds, 97% hits;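 active = activation above a set limit carried over from the earlier primary STAT1 screen, cut at about 140% in these data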
NFkB act STAT1ct: NF-kB reporter activators, TNF-alpha stimulated, counter-screen for STAT1 activator project, cell-based, HEK293T, luciferase luminescence. 100% = TNF-alpha with vehicle only. AID 1306, 2008. 1,200 compounds, 43% hits. activation (% of control), % at 5.7 µM. shares compounds with STAT1 act;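 active = activation above the mean of solvent-only control wells plus 3 SD, set per campaign, cut at about 130% in these data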;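 also: TNF-alpha given at a submaximal dose yielding about 80% of full reporter signal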
STAT3 act STAT1c: STAT3 reporter activation by STAT1 hits, confirmation, counter-screen for STAT1 activator project, U3A cells, luciferase, luminescence | activation (% of control), % at 5.7 µM | shares compounds with STAT1 act | 1,200 compounds, 46% hits | IL-6; cells lack STAT1; 100 = IL-6 alone, no compound effect;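 active = activation above the solvent-only control well mean plus 3 SD, set per plate batch, cut at about 110% in these data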;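 also: higher means more STAT3 reporter activation so hits are non-selective activators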
A number is an active result; – = inactive; · = no result given. Only some compounds are listed: those with a hit (about 3.5% of all), similar ones and a draw of the others.

SMILES | NF-kB expr up | FLuc act counter | FLuc inhib CS | APP 5'UTR act | Pf gamet viab | STAT1 act | others
CC(=O)Nc1ccccc1C(=O)OCc1ccccc1F | – | – | – | – | – | 145.2
c1ccc(-c2ccc(-c3n(-c4ccccn4)c4ccccc4[n+]3-c3ccccn3)cc2)cc1 | – | – | – | – | · | –
COc1cc(C=C2C(=O)NC(=O)NC2=O)ccc1OCc1ccc([N+](=O)[O-])cc1 | 3.42 | – | 52.3 | – | – | 152.0 | STAT1 activ conf=174.6;NFkB act STAT1ct=136.2;STAT3 act STAT1c=121.5
O=C1NC(=O)C(=Cc2ccc(Oc3ccc([N+](=O)[O-])cc3)cc2)C(=O)N1 | – | – | – | – | · | –
COC(=O)C1=C(c2ccc(OC(F)(F)F)cc2)C[C@@H]2CC[C@H]1N2C(=O)NCCOc1ccc(OC)cc1 | · | · | · | · | – | ·
O=C(/C=C/c1ccccc1)c1c(O)n(CCc2ccccc2)c(=O)[nH]c1=O | – | – | – | – | – | –
CN(C)C(=O)Oc1ccc(-c2cn3cc(Cl)ccc3n2)cc1 | 6.84 | – | 86.4 | 166.8 | – | 141.4
COC(=O)C1=C(c2c(C)noc2C)C[C@@H]2CC[C@H]1N2C(=O)N1CCCCC1 | · | · | · | · | – | ·
CCOC(=O)c1c(-n2c(C)cc(C=C3C(=O)NC(=S)NC3=O)c2C)sc2c1CCCC2 | 5.57 | – | – | – | · | –
CN(C)C(=O)Oc1ccc(-c2nnco2)cc1 | – | – | – | · | · | –
COC(=O)C(O)(c1ccc(NC(=O)NC2CCCCC2)cc1)C(F)(F)F (stereo not given) | – | – | – | – | – | 144.5
CC1(C)CN=C(NCc2ccccc2)S1 | · | · | · | · | – | ·
COc1cc(/C=C/C(=O)c2c(O)n(CCc3ccccc3)c(=O)[nH]c2=O)ccc1O | – | – | 55.5 | – | – | –
Cc1cc(C(=O)CS(=O)(=O)c2ccc(F)cc2)cc(C)c1OC(=O)N(C)C | – | – | 62.6 | – | – | –
CN(C)C(=O)Oc1cccc(-c2cn3cc(Cl)ccc3n2)c1 | – | – | 74.7 | – | · | –
COc1ccc(-c2cc(=NCCC(=O)O)c3cc(C)ccc3o2)cc1 | 3.7 | – | – | 144.8 | – | 153.4 | STAT1 activ conf=154.0;NFkB act STAT1ct=–;STAT3 act STAT1c=–
CN(C)C(=O)Oc1ccc(-c2cn3cc(C(F)(F)F)ccc3n2)cc1 | – | – | 53.9 | – | – | 138.2
CCOC(=O)C1=C(NC(=S)NC(=O)c2ccccc2)c2ccccc2CC12CCCC2 | – | – | – | – | – | –
CCN1CCN(c2nc3ccccc3s2)CC1 | 4.69 | – | – | – | · | –
Cc1cc(=O)[nH]c(SCc2nc3ccccc3c(=O)n2-c2ccccc2C)n1 | – | – | – | – | – | –
O=C(c1cc2c(s1)-c1ccccc1OC2)N1CCC2(CC1)OCCO2 | 3.85 | – | – | 142.4 | · | 158.2 | STAT1 activ conf=195.6;NFkB act STAT1ct=133.8;STAT3 act STAT1c=118.8
CC1CCCN(CC(=O)c2ccc(Cl)c(Cl)c2)C1 (stereo not given) | – | – | – | – | – | –
COc1ccc(-c2nc3ccccc3c(=O)o2)cc1 | – | – | 54.9 | – | – | –
C[N+](C)(N)CCOC(=O)C(O)(c1ccccc1)C1CCCCC1 (stereo not given) | · | · | · | · | – | ·
COc1ccc(-c2cc(=Nc3ccccc3)c3cc(C)ccc3o2)cc1 | 8.59 | – | – | – | – | 165.1 | STAT1 activ conf=143.4;NFkB act STAT1ct=–;STAT3 act STAT1c=–
SMILES | NF-kB expr up | FLuc act counter | FLuc inhib CS | APP 5'UTR act | Pf gamet viab | STAT1 act | others
COc1ccc(-c2cc(=O)c3c(OC)c(OC)c(OC)cc3o2)cc1 | – | – | – | – | · | –
COC(=O)C1=C(c2cccc3c2S(=O)(=O)c2ccccc2-3)C[C@@H]2CC[C@H]1N2C(=O)N1CCc2cc(OC)c(OC)cc2C1 | · | · | · | · | – | ·
COC(=O)C1=C(c2c(C)noc2C)C[C@@H]2CC[C@H]1N2C(=O)NCc1ccco1 | · | · | · | · | – | ·
CC(=O)Nc1ccccc1C(=O)OCC(=O)c1ccccc1Cl | – | – | – | – | · | –
CN(C)C(=O)Oc1ccc([N+](=O)[O-])cc1 | – | – | – | – | – | –
CC1CCN(CC(=O)c2ccc3c(c2)OCCO3)CC1 | – | – | – | 146.4 | – | 138.8
CCCCCCOc1ccc(CN2CCN(CC)CC2)cc1 | – | – | – | 144.8 | · | –
CC1(C)CN=C(Nc2nc3ccccc3s2)S1 | 4.73 | – | – | – | – | 135.9
C=CCN1CCc2cccc3c2[C@H]1Cc1ccc(O)c(O)c1-3 | · | · | · | · | – | ·
COc1cccc(N2C(=O)NC(=O)/C(=C/c3ccc4c(c3)Cc3ccccc3-4)C2=O)c1 | – | – | – | – | – | 130.9
Cc1nc(Cl)sc1C(=O)Nc1ccc2ccccc2c1 | 5.48 | – | – | – | – | 134.2
COC(=O)C(O)(c1ccc(NC(=S)NC(=O)c2ccc(Cl)cc2Cl)cc1)C(F)(F)F (stereo not given) | – | – | – | – | – | –
COC(=O)C1=C(c2ccc(OC(F)(F)F)cc2)C[C@@H]2CC[C@H]1N2C(=O)NCc1cc(C)oc1C(F)(F)F | · | · | · | · | – | ·

Bioassay records from PubChem BioAssay.
